Laboratory results: ChEMBL document CHEMBL5705901, “Exploiting selective BCL-2 family inhibitors to dissect cell survival dependencies and define improved strategies for cancer therapy” (Sci Transl Med, 2015)
Calls of active or inactive are those of the source. No cut-off for these calls is given here.

How the values were obtained:
MOLT-4 = assay: Antitumor activity against human MOLT-4 cells xenografted in SCID-bg mouse assessed as tumor regression at 25 mg/kg, po administered twice a day for 14 days; assay type: functional, organism-based; settings: time 14.0 day
How it was run: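 Mice bearing Molt-4 T-ALL xenografts, dosed alongside a vehicle control group. Each point on the growth curve is the mean volume of 10 tumours, with SD.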

OVCAR-5 [1] = assay: Antitumor activity against human OVCAR-5 xenografted in po dosed SCID mouse assessed as tumor growth delay relative to control; assay type: functional
How it was run: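 Tumor volume-based endpoints. TGD = 100(T/C − 1), where T and C are the median times for the treated and control groups to reach 1 cm3. Groups were five mice for NCI-H747 and OVCAR-5 and eight for NCI-H358. Docetaxel was given intravenously and the test agent orally.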

OVCAR-5 [2] = assay: Synergistic antitumor activity against human OVCAR-5 cells xenografted in po dosed SCID mouse assessed as tumor growth delay in presence of docetaxel relative to control; assay type: functional
How it was run: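 Xenografts dosed with oral inhibitor plus intravenous docetaxel. TGImax = 100(1 − Tv/Cv), from mean treated and control tumor volumes; TGD = 100(T/C − 1), from median times to reach 1 cm3. Group size 5 mice (NCI-H747, A549-FP3, EBC-1, OVCAR-5), 8 (NCI-H358), 10 (NCI-H1650).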

[3] = Toxicity in po dosed SCID mouse assessed as body weight loss in presence of docetaxel relative to control; assay type: organism-based; settings: in vivo
NCI-H146 = assay: Induction of apoptosis in Bcl-xl dependent human NCI-H146 cells assessed as accumulation of caspase-dependent sub G0-G1 DNA content upto 5000 nM incubated for 24 hrs by fluorescence-activated cell sorting analysis; assay type: functional, cell-based
How it was run: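 NCI-H146 cells were preincubated for 1 h with or without the caspase inhibitor Z-VAD-fmk (75 μM). They were then exposed to increasing concentrations for 24 h. Sub-G0-G1 DNA content was measured by fluorescence-activated cell sorting.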

HCC38 = assay: Synergistic antiproliferative activity against human HCC38 cells assessed as reduction in cell viability by measuring bliss sum score incubated for 72 hrs in presence of docetaxel by CellTiter-Glo cell vaibility assay; assay type: functional
MCF7 = assay: Synergistic antiproliferative activity against human MCF7 cells expressing luciferase assessed as reduction in cell viability by measuring bliss sum score incubated for 72 hrs in presence of docetaxel by CellTiter-Glo cell vaibility assay; assay type: functional
DU-4475 = assay: Synergistic antiproliferative activity against human DU-4475 cells assessed as reduction in cell viability by measuring bliss sum score incubated for 72 hrs in presence of docetaxel by CellTiter-Glo cell vaibility assay; assay type: functional
BT-549 = assay: Synergistic antiproliferative activity against human BT-549 cells assessed as reduction in cell viability by measuring bliss sum score incubated for 72 hrs in presence of docetaxel by CellTiter-Glo cell vaibility assay; assay type: functional
SK-MES-1 = assay: Synergistic antiproliferative activity against human SK-MES-1 cells assessed as reduction in cell viability by measuring bliss sum score incubated for 72 hrs in presence of docetaxel by CellTiter-Glo cell vaibility assay; assay type: functional
NCI-H1299 = assay: Synergistic antiproliferative activity against human NCI-H1299 cells assessed as reduction in cell viability by measuring bliss sum score incubated for 72 hrs in presence of docetaxel by CellTiter-Glo cell vaibility assay; assay type: functional
NCI-H522 = assay: Synergistic antiproliferative activity against human NCI-H522 cells assessed as reduction in cell viability by measuring bliss sum score incubated for 72 hrs in presence of docetaxel by CellTiter-Glo cell vaibility assay; assay type: functional
HCC2218 = assay: Antagonistic antiproliferative activity against human HCC2218 cells assessed as reduction in cell viability by measuring bliss sum score incubated for 72 hrs in presence of docetaxel by CellTiter-Glo cell vaibility assay; assay type: functional
MDA-MB-468 = assay: Induction of apoptosis in human MDA-MB-468 cells assessed as accumulation of cells with sub-G0-G1 DNA content at 1 uM incubated for 48 hrs in presence of docetaxel by flow cytometric analysis; assay type: functional, cell-based
HCC1143 = assay: Induction of apoptosis in human HCC1143 cells assessed as accumulation of cells with sub-G0-G1 DNA content at 1 uM incubated for 48 hrs in presence of docetaxel by flow cytometric analysis; assay type: functional, cell-based
HCC1500 = assay: Induction of apoptosis in human HCC1500 cells assessed as accumulation of cells with sub-G0-G1 DNA content at 1 uM incubated for 48 hrs in presence of docetaxel by flow cytometric analysis; assay type: functional, cell-based

With Cc1c(-c2ccc(N3CCc4cccc(C(=O)Nc5nc6ccccc6s5)c4C3)nc2C(=O)O)cnn1CC12CC3CC(CC(C3)C1)C2 the Activity (MOLT-4) was “Active”, the Activity (OVCAR-5 [1]) was 54% and the Activity (OVCAR-5 [2]) was 85%. For the same molecule, the Activity [3] was less than 9%.
For CN(C)CC#Cc1ccc(OCCCc2sc(N3CCc4cccc(C(=O)Nc5nc6ccccc6s5)c4C3)nc2C(=O)O)c(F)c1 [A-1155463], the Activity (NCI-H146) was “Active”, the Activity_index (HCC38) was 42 and the Activity_index (MCF7) was 63. The Activity_index (DU-4475) was 229, the Activity_index (BT-549) was 117 and the Activity_index (SK-MES-1) was 152. The Activity_index (NCI-H1299) was 302, the Activity_index (NCI-H522) was 242 and the Activity_index (HCC2218) was -250.
In the case of CC1(C)CCC(c2ccc(Cl)cc2)=C(CN2CCN(c3ccc(C(=O)NS(=O)(=O)c4ccc(N[C@H](CCN5CCOCC5)CSc5ccccc5)c(S(=O)(=O)C(F)(F)F)c4)cc3)CC2)C1 [NAVITOCLAX], the Activity (MDA-MB-468) is reported as “Active”, the Activity (HCC1143) is reported as “Active” and the Activity (HCC1500) is reported as “Active”.
